Active and inactive are the calls of the source. The calls are words filed in the database; no cut-off is given here.
Tests used:
[1] = test system: MDA-MB-231; test: […] in human MDA-MB-231 cells assessed as induction of LC3-II accumulation at 2 umol/L for 48 hrs by Western blot analysis; type: functional, cell-based; settings: dose 2.0 µmol/L
[2] = test system: MDA-MB-231; test: Induction of autophagy in human MDA-MB-231 cells assessed as induction of LC3-II accumulation at 10 umol/L for 48 hrs by Western blot analysis; settings: dose 10.0 µmol/L
[3] = test system: MDA-MB-231; test: Induction of apoptosis in human MDA-MB-231 cells assessed as induction of cleavage of PARP at 10 to 20 umol/L incubated for 72 hrs by Western blot analysis; type: functional, cell-based; settings: dose 10-20 µmol/L
[4] = test system: HepG2; test: […] in human HepG2 cells assessed as induction of LC3-II accumulation at 10 to 20 umol/L measured after 24 hrs by Western blot analysis; type: functional, cell-based; settings: dose 10-20 µmol/L
Summary of the method: (§1)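 A549 and HepG2 cells drug-treated with or without bafilomycin A1. Lysates made in Tris pH 7.5/NP-40 buffer with protease and phosphatase inhibitors, 25–50 μg run on 7–12% SDS-PAGE, probed for LC3B, ECL detection.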

[5] = test system: HepG2; test: Potentiation of sorafenib-induced anticancer activity in human HepG2 cells assessed as increase in cleaved PARP expression at 10 umol/L measured after 72 hrs by Western blot analysis; type: functional, cell-based; settings: dose 10.0 µmol/L
Summary of the method: (§2)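 HepG2 cells given 5 μmol/l sorafenib, with or without 10 μmol/l compound, for 72 h. Whole-cell lysates immunoblotted for PARP1, LC3B and β-actin.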

[6] = test system: HepG2; test: Potentiation of sorafenib-induced anticancer activity in human HepG2 cells at 10 umol/L measured after 72 hrs by MTT assay; type: functional, cell-based; settings: dose 10.0 µmol/L
Summary of the method: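 HepG2 cells given a range of sorafenib doses, with or without 10 μmol/l compound, for 72 h. Viability by MTT (0.5 mg/ml, 4 h, DMSO, A550). Student's t-test against untreated cells.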

[7] = test system: MDA-MB-231; test: Induction of autophagy in human MDA-MB-231 cells assessed as increase in LC3-II accumulation at 10 umol/L incubated for 24 hrs in presence of bafilomycin A1 by Western blot analysis; type: functional, cell-based; settings: dose 10.0 µmol/L
[8] = test system: MDA-MB-231; test: Induction of autophagy in human MDA-MB-231 cells assessed as change in total LAMP2 expression at 10 umol/L measured after 24 hrs in presence of bafilomycin A1 by Western blot analysis; type: toxicity, cell-based; settings: mda-mb-231, 24 h, 10 µM, dose 10 µmol/L
[9] = target: Histone-lysine N-methyltransferase EZH2 (Homo sapiens) (UniProt Q15910); test: Inhibition of EZH2 in human HepG2 cells assessed as reduction in H3K27-me3 level at 10 umol/L incubated for 72 hrs by Western blot analysis; type: cell-based; settings: dose 10.0 µmol/L
Histone-lysine N-methyltransferase EZH2 (Homo sapiens), sequence (Q15910 whole entry, looked up): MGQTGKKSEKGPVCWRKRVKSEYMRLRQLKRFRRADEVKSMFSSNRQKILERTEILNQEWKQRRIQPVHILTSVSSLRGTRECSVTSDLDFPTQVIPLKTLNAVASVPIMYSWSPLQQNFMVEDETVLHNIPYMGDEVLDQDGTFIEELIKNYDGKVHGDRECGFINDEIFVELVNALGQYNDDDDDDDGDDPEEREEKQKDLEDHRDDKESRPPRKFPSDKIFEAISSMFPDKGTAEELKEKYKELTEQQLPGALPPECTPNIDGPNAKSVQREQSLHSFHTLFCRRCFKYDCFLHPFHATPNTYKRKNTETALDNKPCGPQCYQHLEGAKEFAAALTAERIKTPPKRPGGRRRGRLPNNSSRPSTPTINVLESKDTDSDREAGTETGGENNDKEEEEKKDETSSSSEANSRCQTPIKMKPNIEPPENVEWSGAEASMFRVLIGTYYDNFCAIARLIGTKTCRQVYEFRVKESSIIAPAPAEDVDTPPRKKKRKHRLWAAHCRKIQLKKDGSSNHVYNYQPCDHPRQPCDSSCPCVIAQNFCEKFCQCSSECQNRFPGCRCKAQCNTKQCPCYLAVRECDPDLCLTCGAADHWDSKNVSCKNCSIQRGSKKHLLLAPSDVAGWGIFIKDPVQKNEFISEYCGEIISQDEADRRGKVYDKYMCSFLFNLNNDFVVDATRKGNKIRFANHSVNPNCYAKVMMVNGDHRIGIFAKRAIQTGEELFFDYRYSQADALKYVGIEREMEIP

[10] = test system: MDA-MB-231; test: Induction of autophagy in human MDA-MB-231 cells assessed as reduction in expression of p62 at 10 umol/L incubated for 24 hrs by Western blot analysis; type: functional, cell-based; settings: dose 10.0 µmol/L
[11] = test system: A549; test: […] in human A549 cells assessed as induction of LC3-II accumulation at 10 to 20 umol/L measured after 24 hrs by Western blot analysis; type: functional, cell-based; settings: dose 10-20 µmol/L; summary of the method: as §1
[12] = test system: HepG2; test: Cytotoxicity against human HepG2 cells assessed as effect on cell viability incubated for 72 hrs by MTT analysis; type: functional, cell-based
Summary of the method: (§3)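 Cells in DMEM with 10% FBS at 37°C, 5% CO2, plated in 96-well plates and drug-treated for 72 h. MTT 0.5 mg/ml added for 4 h, formazan dissolved in DMSO, absorbance read at 550 nm. Means and SDs; Student's t-test.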

[13] = target: Histone-lysine N-methyltransferase EZH2 (Homo sapiens) (UniProt Q15910); test: Inhibition of EZH2 in human A549 cells assessed as reduction in H3K27-me3 level at 10 umol/L incubated for 72 hrs by Western blot analysis; type: cell-based; settings: dose 10.0 µmol/L
[14] = test system: MDA-MB-231; test: Induction of autophagy in human MDA-MB-231 cells assessed as induction of LC3-II accumulation at 10 to 20 umol/L incubated for 24 hrs by Western blot analysis; type: functional, cell-based; settings: dose 10-20 µmol/L
[15] = test system: MDA-MB-231; test: […] in human MDA-MB-231 cells assessed as induction of LC3-II accumulation at 10 umol/l measured after 24 hrs in presence of class III PI3K inhibitor 3-methyladenine by Western blot analysis; type: functional, cell-based; settings: dose 10.0 µmol/L
[16] = test system: MDA-MB-231; test: Induction of autophagy in human MDA-MB-231 cells assessed as downregulation of p62 expression at 10 umol/L measured after 24 hrs in presence of bafilomycin A1 by Western blot analysis; type: functional, cell-based; settings: dose 10.0 µmol/L
[17] = target: Histone-lysine N-methyltransferase EZH2 (Homo sapiens) (UniProt Q15910); test: Inhibition of EZH2 in human MDA-MB-231 cells assessed as reduction in H3K27-me3 level at 10 umol/L incubated for 72 hrs by Western blot analysis; type: cell-based; settings: dose 10.0 µmol/L
[18] = test system: HepG2; test: Cytotoxicity against human HepG2 cells assessed as effect on cell viability after 72 hrs by MTT analysis; type: functional, cell-based; summary of the method: as §3
[19] = test system: HepG2; test: […] in human HepG2 cells assessed as induction of LC3-II accumulation at 10 to 20 umol/L measured after 24 hrs in presence of bafilomycin A1 by Western blot analysis; type: functional, cell-based; settings: dose 10-20 µmol/L; summary of the method: as §1
[20] = test system: MDA-MB-231; test: Induction of apoptosis in human MDA-MB-231 cells assessed as induction of cleavage of caspase-3 at 10 to 20 umol/L incubated for 72 hrs by Western blot analysis; type: functional, cell-based; settings: dose 10-20 µmol/L
[21] = test system: A549; test: Cytotoxicity against human A549 cells assessed as reduction in cell viability at 10 umol/L measured after 72 hrs in presence of class III PI3K inhibitor 3-methyladenine by MTT assay; type: functional, cell-based; settings: dose 10.0 µmol/L
Summary of the method: (§4)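 HepG2 and A549 cells pretreated 1 h with 2 mmol/l 3-MA, then exposed to 10 μmol/l compound for 72 h. Viability read by MTT (0.5 mg/ml, 4 h, formazan in DMSO, A550). Means and SDs; Student's t-test against cells without 3-MA.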

[22] = test system: MDA-MB-231; test: Induction of autophagy in human MDA-MB-231 cells assessed as change in total LAMP2 expression at 10 umol/L measured after 24 hrs by Western blot analysis; type: toxicity, cell-based; settings: mda-mb-231, 24 h, 10 µM, dose 10 µmol/L
[23] = test system: A549; test: […] in human A549 cells assessed as induction of LC3-II accumulation at 10 to 20 umol/L measured after 24 hrs in presence of bafilomycin A1 by Western blot analysis; type: functional, cell-based; settings: dose 10-20 µmol/L; summary of the method: as §1
[24] = test system: MDA-MB-231; test: Cytotoxicity against human MDA-MB-231 cells assessed as reduction in cell viability after 72 hr by MTT analysis; type: functional, cell-based; summary of the method: as §3
[25] = test system: MDA-MB-231; test: Induction of autophagy in human MDA-MB-231 cells assessed as induction of LC3-II accumulation at 10 to 20 umol/L incubated for 72 hrs by Western blot analysis; type: functional, cell-based; settings: dose 10-20 µmol/L
[26] = test system: MDA-MB-231; test: Cytotoxicity against human MDA-MB-231 cells assessed as reduction in cell viability measured after 72 hrs in presence of class III PI3K inhibitor 3-methyladenine by MTT assay; type: functional, cell-based
[27] = test system: HepG2; test: Potentiation of sorafenib-induced anticancer activity in human HepG2 cells assessed as increase in LC3-II accumulation at 10 umol/L measured after 72 hrs by Western blot analysis; type: functional, cell-based; settings: dose 10.0 µmol/L; summary of the method: as §2
[28] = test system: MDA-MB-231; test: Induction of autophagy in human MDA-MB-231 cells assessed as formation of autophagic vacuoles by measuring increase in Cyto-ID fluorescence intensity at 10 umol/L by measured after 24 hrs by Cyto-ID/Hoechst 33342 fluorescence microscopic analysis; type: functional, cell-based; settings: dose 10.0 µmol/L
Summary of the method: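 MDA-MB-231 cells washed twice in PBS with 5% FBS, then stained with Cyto-ID detection reagent plus Hoechst 33342 for 30 min at 37°C. Cells washed and autophagic vacuoles imaged by fluorescence microscopy.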

[29] = test system: HepG2; test: Cytotoxicity against human HepG2 cells assessed as reduction in cell viability at 10 umol/L measured after 72 hrs in presence of class III PI3K inhibitor 3-methyladenine by MTT assay; type: functional, cell-based; settings: dose 10.0 µmol/L; summary of the method: as §4
[30] = test system: MDA-MB-231; test: Induction of apoptosis in human MDA-MB-231 cells assessed as reduction in pro-caspase-3 expression at 10 to 20 umol/L incubated for 72 hrs by Western blot analysis; type: functional, cell-based; settings: dose 10-20 µmol/L

With `O=C(CCCCCCC(=O)Nc1ccccc1)NO` the Activity [1] was “Active”.
In the case of `COc1cc([C@@H]2c3cc4c(cc3[C@@H](O[C@@H]3O[C@@H]5CO[C@@H](C)O[C@H]5[C@H](O)[C@H]3O)[C@H]3COC(=O)[C@H]23)OCO4)cc(OC)c1O`, the Activity [2] is reported as “Active”.
For `CCCc1cc(C)[nH]c(=O)c1CNC(=O)c1cc(-c2ccnc(N3CCN(C)CC3)c2)cc2c1cnn2C(C)C`, the Activity [3] was “Active”, the Activity [4] was “Active” and the Activity [5] was “Active”. For the same molecule, the Activity [6] was “Active”, the Activity [7] was “Active” and the Activity [8] was “Non-Toxic”. For the same molecule, the inhibition [9] was “Active”, the Activity [10] was “Active” and the Activity [11] was “Active”. The Activity [12] was “Active”, the inhibition [13] was “Active” and the Activity [14] was “Active”. For the same molecule, the Activity [15] was “inactive”, the Activity [16] was “inactive” and the inhibition [17] was “Active”. For the same molecule, the Activity [18] was “Active”, the Activity [19] was “Active” and the Activity [20] was “inactive”. The Activity [21] was “inactive”, the Activity [22] was “Non-Toxic” and the Activity [23] was “Active”. For the same molecule, the Activity [2] was “Active”, the Activity [24] was “Dose-Dependent Effect” and the Activity [25] was “Active”. For the same molecule, the Activity [26] was “inactive”, the Activity [27] was “Active” and the Activity [28] was “Active”. For the same molecule, the Activity [29] was “inactive” and the Activity [30] was “Active”.
For `CCCc1cc(C)[nH]c(=O)c1CNC(=O)c1cc(-c2ccc(N3CCN(C(C)C)CC3)nc2)cc2c1cnn2C(C)C`, the Activity [2] was “Active”.
For `COc1ccc2cc3[n+](cc2c1OC)CCc1cc2c(cc1-3)OCO2`, the Activity [2] was “Active”.
